Twelve compounds from ChEMBL document CHEMBL4229408 (Bioorg Med Chem, 2018) can be followed below.

pIC50: −log10 of the molar value.

Data set [1] can be described thus: Antiproliferative activity against human CAR cells after 72 hrs by MTT assay. Format: functional, cell-based. Summed up: (§1)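 CAR cells (CAL27 made cisplatin-resistant by 10 cycles of 10–80 μM cisplatin) kept in DMEM/10% FBS with 80 μM cisplatin. Seeded 2×10^4 cells/well and exposed to 0, 25, 50, 75 and 100 μM for 48 or 72 h, with 0.5% DMSO as vehicle. MTT (500 μg/ml) added for 4 h at 37 °C, formazan dissolved in DMSO, A570 read as % of control, IC50 derived.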
(In general: Formazan colour is commonly taken as a measure of viable cells.)

Data set [2] is described as follows: Antiproliferative activity against human CAR cells after 48 hrs by MTT assay. The data set is classed as functional, cell-based. Summed up:
as §1

Data set [3] deals with Mus musculus. In words: Toxicity in BALB/c nude mouse xenografted with human CAR cells assessed as blood urea nitrogen levels in blood at 25 mg/kg, po qd administered for 30 days measured on day 31 (reference value: 27.7 +/- 4.116 mg/dL). The data set is classed as organism-based. The following applies: in vivo, 720 h. In general terms: In xenograft studies the graft and the host belong to different species.

Data set [4] can be described thus: Antitumor activity against human CAR cells xenografted in BALB/c nude mouse assessed as inhibition of tumor weight at 100 mg/kg, po qd administered for 30 days measured on day 31 relative to control. The arrangement: scale not given: the % may be the effect or the level left. The data set is classed as functional. An outline of the steps: (§2)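 Male BALB/c nude mice, four weeks old, implanted subcutaneously in the flank with CAR cells (cisplatin-resistant CAL27 kept in 80 μM cisplatin), 1×10^7 cells/mouse in 0.2 mL medium:Matrigel 1:1. Dosing began at ~50 mm3 tumors (day 22), eight mice/group, oral once daily for 30 days; vehicle 1,2-propanediol. Sacrificed day 31; excised tumors weighed, compared to vehicle controls.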

Data set [5] deals with Mus musculus. In words: Toxicity in BALB/c nude mouse xenografted with human CAR cells assessed as glucose levels in blood at 100 mg/kg, po qd administered for 30 days measured on day 31 (reference value: 180 +/- 10.392 mg/dL). The data set is classed as organism-based. The following applies: in vivo, 720 h.
A short description of data set [6]: Antitumor activity against human CAR cells xenografted in BALB/c nude mouse assessed as tumor weight at 25 mg/kg, po qd administered for 30 days measured on day 31 relative to control. The data set is classed as functional. An outline of the steps:
as §2

Data set [7] relates to Mus musculus. In words: Toxicity in BALB/c nude mouse xenografted with human CAR cells assessed as change in behavior at 25 to 100 mg/kg, po qd administered for 30 days measured during compound dosing. Format: organism-based. The following applies: in vivo, 720 h. Summed up: (§3)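 During the 30-day once-daily oral dosing (25–100 mg/kg) of CAR-xenografted nude mice, body weight, food intake and behaviour were tracked and compared with vehicle-treated controls.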

The test system of data set [8] is Mus musculus. In words: Toxicity in BALB/c nude mouse xenografted with human CAR cells assessed as blood urea nitrogen levels in blood at 50 mg/kg, po qd administered for 30 days measured on day 31 (reference value: 27.7 +/- 4.116 mg/dL). The data set is classed as organism-based. To be noted: in vivo, 720 h.
Data set [9] has as its system Mus musculus. In words: Toxicity in BALB/c nude mouse xenografted with human CAR cells assessed as glucose levels in blood at 50 mg/kg, po qd administered for 30 days measured on day 31 (reference value: 180 +/- 10.392 mg/dL). The data set is classed as organism-based. To be noted: in vivo, 720 h.
For data set [10], the system named is Mus musculus. In words: Toxicity in BALB/c nude mouse xenografted with human CAR cells assessed as total protein levels in blood at 50 mg/kg, po qd administered for 30 days measured on day 31 (reference value: 5.6 +/- 0.283 g/dL). Format: organism-based. The following applies: in vivo, 720 h.
Data set [11] has as its system Mus musculus. In words: Toxicity in BALB/c nude mouse xenografted with human CAR cells assessed as creatinine levels in blood at 100 mg/kg, po qd administered for 30 days measured on day 31 (reference value: 1 +/- 0.18 mg/dL). Format: organism-based. To be noted: in vivo, 720 h.
The test system of data set [12] is Mus musculus. In words: Toxicity in BALB/c nude mouse xenografted with human CAR cells assessed as albumin levels in blood at 25 mg/kg, po qd administered for 30 days measured on day 31 (reference value: 3.45 +/- 0.138 g/dL). Format: organism-based. The following applies: in vivo, 720 h.
Data set [13] relates to Mus musculus. In words: Toxicity in BALB/c nude mouse xenografted with human CAR cells assessed as change in body weight at 25 to 100 mg/kg, po qd administered for 30 days measured during compound dosing. Format: organism-based. The following applies: in vivo, 720 h. An outline of the steps:
as §3

The nature of data set [14]: Prodrug conversion in Sprague-Dawley rat whole blood assessed as formation of pterostilbene-4'-O-sulfate by measuring Tmax of metabolite at 100 mg/kg, po using HPbetaCD, PEG300, H2O formulation at 20:10:70 by LC-MS method. Format: ADME, organism-based. The following applies: in vivo. An outline of the steps: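 Male Sprague-Dawley rats (200–220 g), n = 3, given a single oral 100 mg/kg dose in HPβCD:PEG300:H2O 20:10:70 (10 mg/mL). Tail-vein blood collected into heparin at 0.5–24 h (0.5, 1, 1.5, 2, 3, 4, 5, 6, 8, 24 h).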

Data set [15] concerns Mus musculus. In words: Toxicity in BALB/c nude mouse xenografted with human CAR cells assessed as albumin levels in blood at 100 mg/kg, po qd administered for 30 days measured on day 31 (reference value: 3.45 +/- 0.138 g/dL). To be noted: in vivo, 720 h. Format: organism-based.
Data set [16] deals with Mus musculus. In words: Toxicity in BALB/c nude mouse xenografted with human CAR cells assessed as blood urea nitrogen levels in blood at 100 mg/kg, po qd administered for 30 days measured on day 31 (reference value: 27.7 +/- 4.116 mg/dL). Format: organism-based. The following applies: in vivo, 720 h.
Data set [17] has as its system Mus musculus. In words: Toxicity in BALB/c nude mouse xenografted with human CAR cells assessed as creatinine levels in blood at 50 mg/kg, po qd administered for 30 days measured on day 31 (reference value: 1 +/- 0.18 mg/dL). Format: organism-based. The following applies: in vivo, 720 h.
Data set [18] relates to Mus musculus. In words: Toxicity in BALB/c nude mouse xenografted with human CAR cells assessed as change in food consumption at 25 to 100 mg/kg, po qd administered for 30 days measured during compound dosing. The following applies: in vivo, 720 h. Format: organism-based. Summed up:
as §3

Data set [19] has as its system Mus musculus. In words: Toxicity in BALB/c nude mouse xenografted with human CAR cells assessed as uric acid levels in blood at 50 mg/kg, po qd administered for 30 days measured on day 31 (reference value: 4.65 +/- 0.864 mg/dL). The following applies: in vivo, 720 h. Format: organism-based.
Data set [20] relates to Mus musculus. In words: Toxicity in BALB/c nude mouse xenografted with human CAR cells assessed as total protein levels in blood at 100 mg/kg, po qd administered for 30 days measured on day 31 (reference value: 5.6 +/- 0.283 g/dL). The data set is classed as organism-based. The following applies: in vivo, 720 h.
In data set [21] the test system is Mus musculus. In words: Toxicity in BALB/c nude mouse xenografted with human CAR cells assessed as total protein levels in blood at 25 mg/kg, po qd administered for 30 days measured on day 31 (reference value: 5.6 +/- 0.283 g/dL). Format: organism-based. The following applies: in vivo, 720 h.
The subject of data set [22] is Mus musculus. In words: Toxicity in BALB/c nude mouse xenografted with human CAR cells assessed as uric acid levels in blood at 100 mg/kg, po qd administered for 30 days measured on day 31 (reference value: 4.65 +/- 0.864 mg/dL). The data set is classed as organism-based. The following applies: in vivo, 720 h.
Data set [23] deals with Mus musculus. In words: Toxicity in BALB/c nude mouse xenografted with human CAR cells assessed as uric acid levels in blood at 25 mg/kg, po qd administered for 30 days measured on day 31 (reference value: 4.65 +/- 0.864 mg/dL). Format: organism-based. To be noted: in vivo, 720 h.
The test system of data set [24] is Mus musculus. In words: Toxicity in BALB/c nude mouse xenografted with human CAR cells assessed as creatinine levels in blood at 25 mg/kg, po qd administered for 30 days measured on day 31 (reference value: 1 +/- 0.18 mg/dL). Format: organism-based. The following applies: in vivo, 720 h.
Data set [25] concerns Mus musculus. In words: Toxicity in BALB/c nude mouse xenografted with human CAR cells assessed as albumin levels in blood at 50 mg/kg, po qd administered for 30 days measured on day 31 (reference value: 3.45 +/- 0.138 g/dL). Format: organism-based. To be noted: in vivo, 720 h.
The test system of data set [26] is Mus musculus. In words: Toxicity in BALB/c nude mouse xenografted with human CAR cells assessed as glucose levels in blood at 25 mg/kg, po qd administered for 30 days measured on day 31 (reference value: 180 +/- 10.392 mg/dL). Format: organism-based. The following applies: in vivo, 720 h.
A short description of data set [27]: Antitumor activity against human CAR cells xenografted in BALB/c nude mouse assessed as inhibition of tumor weight at 50 mg/kg, po qd administered for 30 days measured on day 31 relative to control. Set-up: scale not given: the % may be the effect or the level left. The data set is classed as functional. Summed up: as §2

As for `COc1ccc(/C=C/c2cc(OC(=O)C(C)(CO)CO)cc(OC(=O)C(C)(CO)CO)c2)cc1`, the pIC50 in data set [1] is 4.15; in [2] it was 4.13.
Turning to `COc1cc(O)cc(/C=C/c2ccc(OC(=O)C(C)(CO)CO)cc2)c1`, the negative-log IC50 (pIC50) in data set [1] was 4.19.
Still for that read-out and setting: as for `CC(CO)(CO)C(=O)Oc1ccc(/C=C/c2cc(OC(=O)C(C)(CO)CO)cc(OC(=O)C(C)(CO)CO)c2)cc1`, the figure is 3.91.
Consider `CC(CO)(CO)C(=O)Oc1cc(O)cc(/C=C/c2ccc(O)cc2)c1`, for which the pIC50 in data set [2] was 4.26.
With `COc1cc(/C=C/c2ccc(OC(=O)C(C)(CO)CO)cc2)cc(OC(C)=O)c1`, the pIC50 is 4.30 in [1] and 4.28 in data set [2].
As for `COc1cc(/C=C/c2ccc(OC(=O)C(C)(CO)CO)cc2)cc(OC)c1`, the Activity is 28.2 mg/dL in the data set with Mus musculus [3]; 22% in [4]; 196.5 mg/dL with Mus musculus [5]; 60% in [6]; “Non-Toxic” with Mus musculus [7]; 30.95 mg/dL in the data set on Mus musculus [8]. Also, the Activity is 172.5 mg/dL in the data set with Mus musculus [9]; 5.583 g/dL with Mus musculus [10]; 0.83 mg/dL in the data set with Mus musculus [11]; 3.666 g/dL in the data set with Mus musculus [12]; “Non-Toxic” in the data set with Mus musculus [13]; 3.4 g/dL with Mus musculus [15]. Further, the Activity with Mus musculus [16] was 29.25 mg/dL; with Mus musculus [17] it was 0.91 mg/dL; with Mus musculus [18], “Non-Toxic”; in the data set with Mus musculus [19], 5.45 mg/dL; in the data set with Mus musculus [20] it was 5.283 g/dL; in the data set with Mus musculus [21], 5.383 g/dL. Further, the Activity was 5.05 mg/dL in the data set with Mus musculus [22]; 4.567 mg/dL in the data set on Mus musculus [23]; 1.133 mg/dL in the data set on Mus musculus [24]; 3.417 g/dL in the data set with Mus musculus [25]; 181.333 mg/dL with Mus musculus [26]; 47% in data set [27]. For the same compound, the Tmax in data set [14] came to 2 h. For the same compound, the pIC50 is 4.49 in data set [1] and 4.14 in [2].
In the case of `CC(=O)Oc1cc(/C=C/c2ccc(OC(=O)C(C)(CO)CO)cc2)cc(OC(C)=O)c1`, the pIC50 in [1] was 3.94; in data set [2], 3.99.
For `CC(=O)Oc1cc(/C=C/c2ccc(OC(=O)C(C)(CO)CO)cc2)cc(OC(=O)C(C)(CO)CO)c1`, the pIC50 is 3.92 in [1] and 3.91 in data set [2].
Regarding `COc1cc(/C=C/c2ccc(OC(=O)C(C)(CO)CO)cc2)cc(OC(=O)C(C)(CO)CO)c1`, the values for the negative-log IC50 (pIC50) in [1] and in data set [2] were 4.22 and 4.25, respectively.
`COc1ccc(/C=C/c2cc(OC)cc(OC(=O)C(C)(CO)CO)c2)cc1`: the values for the negative logarithm of the IC50 (pIC50) in data set [1] and in data set [2] were 4.17 and 4.19, respectively.
In the case of `COc1ccc(/C=C/c2cc(O)cc(OC)c2)cc1`, the pIC50 was 4.01 in data set [1] and 4.00 in [2].
Compound `Oc1ccc(/C=C/c2cc(O)cc(O)c2)cc1` [RESVERATROL] gave a pIC50 in data set [1] of 4.05.

The pIC50 is the negative decadic logarithm of the IC50, by convention in mol/L. The term Tmax denotes the time at which the peak concentration occurs.
